The source made the active and inactive calls. The rule behind the calls is not given here.
Legend:
[1] = Cytotoxicity against human SH-SY5Y cells assessed as cell survival at 100 uM after 24 hrs by MTT assay relative to control; assay type: cell-based; conditions: read-out: Survival
Summary of the method: (§1)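 SH-SY5Y human neuroblastoma cells seeded at 5 × 10⁴ cells/mL, incubated 24 h at 37 °C, then exposed to compounds at final concentrations of […] for 24 h. MTT added for a further 4 h at 37 °C. Absorbance read at 570 nm and reported as percent viability. Five parallel samples per condition.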

[2] = Cytotoxicity against human SH-SY5Y cells assessed as cell survival at 500 uM after 24 hrs by MTT assay relative to control; assay type: cell-based; conditions: read-out: Survival; summary of the method: as §1
[3] = Cytotoxicity against human SH-SY5Y cells assessed as cell survival at 1000 uM after 24 hrs by MTT assay relative to control; assay type: cell-based; conditions: read-out: Survival; summary of the method: as §1
Rattus norvegicus = assay: In vivo neurogenic activity in Sprague-Dawley rat neural progenitor cells at 4 mg/kg, ip qd pretreated for 28 days followed by BrdU addition at 2 hrs interval for twice on day 29 measured after 24 hrs by BrdU incorporation assay relative to control; assay type: functional
Summary of the method: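 Male SD rats aged 10 weeks, acclimatized 7 days (11 weeks old at start), dosed ip once daily for 28 days with compound in soybean oil containing 10% ethanol; vehicle group received 10% ethanol in oil. On day 29, BrdU in saline given twice at 100 mg/kg, 2 h apart. Rats sacrificed 24 h after the last BrdU. BrdU+ cells in SGZ-GCL counted by DAB immunostaining of 30 µm cryosections; n = 8; mean ± SEM.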

Structure (SMILES)	viability at 24 h, 100 µM [1] [%]	viability at 24 h, 500 µM [2] [%]	viability at 24 h, 1000 µM [3] [%]	Activity (Rattus norvegicus)
Cc1ccc(C#Cc2ccc(OCc3ccccc3)cc2)cc1	94.2	72.5	68	
CC(=O)Oc1ccc(/C=C/c2cc(C)cc(C)c2)cc1	3.24	2.8	18.4	
COc1cccc(/C=C/c2ccc3c(c2)OCO3)c1	72.5	52.7	32	
CCCC(=O)Nc1ccc(/C=C/c2ccc3c(c2)OCO3)cc1	58.8	40.7	33.3	Active
N#Cc1cccc(/C=C/c2ccc(O)cc2)c1	20.9	16.9	14.9	
Nc1ccc(/C=C/c2ccc3c(c2)OCO3)cc1	47.6	39.1	32.2	
COc1ccc(/C=C/c2cccc(C#N)c2)cc1	66.3	67	48.3	
CC(=O)Nc1ccc(/C=C/C(=O)c2ccc3c(c2)OCO3)cc1	6.71	2.78	4.69	
COc1ccc(C#Cc2cc(C(F)(F)F)cc(C(F)(F)F)c2)cc1	28.6	20.9	18.3	
Cc1ccc(C#Cc2ccc3c(c2)OCO3)cc1	51.9	24.8	23.7	
COc1cc(/C=C/C(=O)c2ccc3c(c2)OCO3)ccc1O	16.3	25.2	26.2	
CN(C)c1ccc(/C=C/c2ccc3c(c2)OCO3)cc1	83.3	51.2	52.6	Active
CC(=O)c1ccc(/C=C/c2ccc(O)cc2)cc1	94.4	59.2	24.6	
COc1cc(/C=C/c2ccc(O)cc2)cc(OC)c1OC	27.5	25.9	21.2	
COc1ccccc1/C=C/c1ccc2c(c1)OCO2	36.1	33.6	23.6	
COc1ccc(/C=C/c2ccc(Cl)cc2)cc1OC	57.3	51.6	56.4	
COc1ccc(/C=C/C(=O)c2ccc3c(c2)OCO3)cc1O	44.7	22.2	17.1	
COc1ccc(/C=C/c2ccc3c(c2)OCO3)cc1	76.1	69.6	62.8	Active
CCOc1ccc(C#Cc2ccc3c(c2)OCO3)cc1	56.5	41	38.1	inactive
Oc1ccc(/C=C/c2cc(F)cc(F)c2)cc1	-13.6	-11	-7.78	
Oc1ccc(/C=C/c2ccc3c(c2)OCCO3)cc1	2.8	2	-0.08	
C(#Cc1cccs1)c1ccc2c(c1)OCO2	43.9	27.5	17.7	
COc1cccc(/C=C/c2ccc(NC(C)=O)cc2)c1	44.5	26.1	11.9	
CC(=O)c1ccc(/C=C/c2ccc3c(c2)OCO3)cc1	70.3	63.5	53.9	

Structure (SMILES)	viability at 24 h, 100 µM [1] [%]	viability at 24 h, 500 µM [2] [%]	viability at 24 h, 1000 µM [3] [%]	Activity (Rattus norvegicus)
COc1ccc2c(c1)OC(c1ccc3c(c1)OCO3)CC2=O (stereo not drawn)	73.2	44.8	27.3	
COc1ccc(/C=C/c2ccc(N)c(F)c2)cc1	80	65.1	47.8	
COc1ccc(/C=C/c2ccc(N)cc2)cc1OC	53.7	51.7	50.4	
COc1cc(/C=C/C(=O)c2ccc(O)cc2)cc(OC)c1	5.64	3.53	2.57	
COc1cc(/C=C/c2ccc3c(c2)OCO3)cc(OC)c1	74	60.9	45.7	
CC(=O)Nc1cccc(/C=C/c2ccc3c(c2)OCO3)c1	20.9	7.78	2.7	
Cc1cc(C)cc(/C=C/c2ccc(O)cc2)c1	7.31	1.84	2.88	
COc1ccc(/C=C/c2cccc(OC(F)(F)F)c2)cc1	40.2	40.5	38.7	
C(=C\c1ccc2c(c1)OCO2)/c1ccc(OCc2ccccc2)cc1	67.3	72.7	80.6	
COc1ccc(C#Cc2ccc(OC)c(OC)c2)cc1	94.1	78.9	65.5	
COc1ccc(C(=O)/C=C/c2ccc3c(c2)OCO3)c(O)c1	90.4	59.9	49.3	
Nc1ccc(/C=C/c2cccc(OC(F)(F)F)c2)cc1	51.8	31.9	26.9	
CN(C)c1ccc(/C=C/C(=O)c2ccc3c(c2)OCO3)cc1	49.8	40.2	23.7	
C(=C\c1ccc2c(c1)OCO2)/c1ccncc1	8.43	4.26	3.56	
Oc1ccc(/C=C/c2ccc(Cl)cc2)cc1O	107	69.2	38.5	
COc1ccc(/C=C/c2ccc(O)cc2)cc1OC	56.8	44.1	35.3	
CCCCCOc1ccc(C#Cc2ccc3c(c2)OCO3)cc1	69.8	22.9	15.3	
COc1ccc(C(=O)/C=C/c2ccc(O)c(OC)c2)cc1	13.3	39.8	165	
CCCCCc1ccc(C#Cc2ccc(OCc3ccccc3)cc2)cc1	62.6	51.3	49	
C(#Cc1ccc2c(c1)OCO2)c1ccsc1	46.2	32.9	21	
COc1ccc(C#Cc2cc(C)cc(C)c2)cc1	54.2	24.3	22.1	
COc1ccc(/C=C/c2ccc(NC(C)=O)c(F)c2)cc1	14.2	1.52	0.69	
Oc1ccc(/C=C/c2cc(C(F)(F)F)cc(C(F)(F)F)c2)cc1	-4.81	-0.07	-3.86	
Oc1ccc(/C=C/c2cccc(OC(F)(F)F)c2)cc1	77.1	55.4	5.06	

From ChEMBL document CHEMBL4138103, “Discovery of efficient stimulators for adult hippocampal neurogenesis based on scaffolds in dragon's blood” (Eur J Med Chem, 2017)
